Activity calls are given as the source filed them. No cut-off for these calls is given here.

Series [1] relates to Mus musculus. As to the kind of experiment: Suppression of blood glucose concentration in ob/ob C57Bl/6J mouse model of T2DM at 4.5 mg/kg, ip and treated with 60 mg/kg, po OATP/MRP2 inhibitor rifampicin 2.5 hrs prior to oral glucose-tolerance test. The format is functional, organism-based. A digest of the protocol:
(§1)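 Male ob/ob mice aged 10–11 weeks, n=7, randomised on blood glucose and fasted overnight. Rifampicin 60 mg/kg p.o. 2.5 h before the oGTT, compound 30 mg/kg p.o. 1 h before, GLP1(9-36)NH2 i.p. 15 min before, each given as indicated. Glucose 2 g/kg orally. Tail-vein glucose by glucometer at 0, 15, 30, 60 and 90 min.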

Series [2] has as its system Mus musculus. The series is described as follows: Suppression of blood glucose concentration in ob/ob C57Bl/6J mouse model of T2DM at 4.5 mg/kg, ip in absence of 60 mg/kg, po OATP/MRP2 inhibitor rifampicin by oral glucose-tolerance test. The format is functional, organism-based. The gist of the method: as §1
The nature of series [3]: Tmax in mouse at 10 mg/kg, po. As to conditions: in vivo.
Series [4] can be described thus: Cmax in mouse at 10 mg/kg, po. As to conditions: in vivo.
For series [5], the target named is T1, Glucagon-like peptide 1 receptor (Mus musculus) (UniProt O35659).
T1 sequence (whole entry): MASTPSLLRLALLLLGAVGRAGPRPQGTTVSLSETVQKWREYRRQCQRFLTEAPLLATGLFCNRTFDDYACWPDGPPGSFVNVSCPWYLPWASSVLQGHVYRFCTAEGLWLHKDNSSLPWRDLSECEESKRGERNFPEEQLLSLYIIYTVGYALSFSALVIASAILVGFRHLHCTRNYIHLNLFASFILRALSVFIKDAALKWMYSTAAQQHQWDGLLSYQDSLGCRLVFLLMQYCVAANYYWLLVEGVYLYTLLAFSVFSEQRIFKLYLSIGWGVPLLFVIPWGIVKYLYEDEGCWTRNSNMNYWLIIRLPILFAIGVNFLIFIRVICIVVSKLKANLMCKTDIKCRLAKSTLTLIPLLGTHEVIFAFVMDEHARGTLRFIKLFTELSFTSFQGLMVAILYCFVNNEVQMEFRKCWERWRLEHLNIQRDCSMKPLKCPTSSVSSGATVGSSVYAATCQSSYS
As to the kind of experiment: Positive allosteric modulator activity at mouse GLP-1R expressed in PSC-HEK293 cells in presence of EC20 level of GLP1(9-36)NH2 incubated for 30 mins by HTRF cAMP assay relative to control. In kind it is functional, cell-based.

The target in series [6] is T2, Glucagon-like peptide 1 receptor (Mus musculus, UniProt O35659).
T2 sequence (O35659 whole entry): T1 sequence (whole entry)
As to the kind of experiment: Positive allosteric modulator activity at mouse GLP-1R expressed in PSC-HEK293 cells in presence of EC20 level of GLP1(9-36)NH2 incubated for 30 mins by HTRF cAMP assay. In kind it is functional, cell-based.

The target in series [7] is T3, Glucagon-like peptide 1 receptor (Homo sapiens, UniProt P43220). As to the kind of experiment: Positive allosteric modulator activity at human GLP-1R expressed in PSC-HEK293 cells in presence of EC20 level of GLP1(9-36)NH2 incubated for 30 mins by HTRF cAMP assay relative to control. In kind it is functional, cell-based. A digest of the protocol:
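Thaw-and-use PSC-HEK293 cells stably expressing human GLP-1R, 2000 cells/well in HBSS/20 mM HEPES/0.1% BSA with 2 mM IBMX. Enhancer format: compound dose-response plus fixed EC20 GLP1(9-36)NH2. Shift format: GLP1(9-36)NH2 dose-response plus 10 or 3 μM compound. 30 min at room temperature. HTRF cAMP read after 1 h lysis (665/620 nm). EC50 from a 4-parameter logistic fit.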
(TR-FRET usually uses a lanthanide donor and a delayed reading to cut background.)

Series [8] has as its target T1, Glucagon-like peptide 1 receptor (Mus musculus). The series is described as follows: Inhibition of 15 mM glucose-mediated increase in intracellular Ca2+ level in mouse MIN6-c4 cells at 30 uM by FLIPR assay relative to control. The format is functional, cell-based.
The target in series [9] is T3, Glucagon-like peptide 1 receptor. The series is described as follows: Positive allosteric modulator activity at GLP-1R in human 1.1B4 cells in presence of EC20 level of GLP1(9-36)NH2 incubated for 30 mins by HTRF cAMP assay. In kind it is functional, cell-based. The gist of the method:
(§2)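 Human pancreatic β-cell line 1.1B4, 20,000 cells/well cultured overnight, washed twice; compound concentration-response with fixed 10 nM GLP1(9-36)NH2, 30 min. cAMP by HTRF 665/620 ratio, normalised to buffer (1x HBSS, 0.1% BSA, 1 mM IBMX; 0%) and GLP-1(7-36)NH2 (100%); 4-parameter logistic fit.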

Series [10] addresses T1, Glucagon-like peptide 1 receptor (Mus musculus). The series is described as follows: Positive allosteric modulator activity at GLP-1R in mouse MIN6-c4 cells assessed as effect on glucose-mediated increase in intracellular Ca2+ level by FLIPR assay relative to control. In kind it is functional, cell-based.
Series [11] addresses T3, Glucagon-like peptide 1 receptor. The series is described as follows: Positive allosteric modulator activity at human GLP-1R expressed in PSC-HEK293 cells assessed as potentiation of GLP1(9-36)NH2-induced cAMP accumulation by measuring shift in EC50 of endogenous GLP1(9-36)NH2 at 10 uM incubated for 30 mins by HTRF cAMP assay relative to control. The format is functional, cell-based. The gist of the method:
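Thawed frozen PSC-HEK293 cells stably expressing human GLP-1R, 2000 cells/well in HBSS/20 mM HEPES/0.1% BSA with 2 mM IBMX. Shift format: GLP1(9-36)NH2 dose-response with compound fixed at 10 or 3 µM; 30 min room temperature; cAMP by HTRF (665/620 nm ratio) after 1 h with lysis reagents; 4-parameter logistic fit; EC50 shift factor derived.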
(Cyclic AMP is a second messenger, typically raised through Gs and lowered through Gi signalling.)

The nature of series [12]: Agonist activity at KATP channel (unknown origin). Further details: species or system Homo sapiens.
Series [13] has as its target Sodium channel protein type 5 subunit alpha (Homo sapiens, UniProt Q14524). As to the kind of experiment: Effect on Nav1.5 (unknown origin).
The target of series [14] is T3, Glucagon-like peptide 1 receptor. As to the kind of experiment: Positive allosteric modulator activity at GLP-1R in human 1.1B4 cells in presence of EC20 level of GLP1(9-36)NH2 incubated for 30 mins by HTRF cAMP assay relative to control. In kind it is functional, cell-based. A digest of the protocol:
as §2

For series [15] the target is unchanged. As to the kind of experiment: Positive allosteric modulator activity at human GLP-1R expressed in PSC-HEK293 cells in presence of EC20 level of GLP1(9-36)NH2 incubated for 30 mins by HTRF cAMP assay. The format is functional, cell-based. A digest of the protocol: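 Thaw-and-use PSC-HEK293 cells stably expressing human GLP-1R, 2000 cells/well in HBSS/20 mM HEPES/0.1% BSA with 2 mM IBMX. Enhancer format: compound dose-response plus fixed EC20 GLP1(9-36)NH2. Shift format: GLP1(9-36)NH2 dose-response plus 10 or 3 μM compound. 30 min at room temperature. EC50 from a 4-parameter logistic fit.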

Series [16] is described as follows: Stability in GSH assay. In kind it is physicochemical.
The target in series [17] is Sodium channel protein type 2 subunit alpha (Homo sapiens) (UniProt Q99250). As to the kind of experiment: Effect on Nav1.2 (unknown origin).
In series [18] the target is T3, Glucagon-like peptide 1 receptor. The series is described as follows: Displacement of radioactive labeled GLP-1(7-36)NH2 from human GLP-1R by radioactive ligand binding assay.

T3 sequence (P43220 whole entry): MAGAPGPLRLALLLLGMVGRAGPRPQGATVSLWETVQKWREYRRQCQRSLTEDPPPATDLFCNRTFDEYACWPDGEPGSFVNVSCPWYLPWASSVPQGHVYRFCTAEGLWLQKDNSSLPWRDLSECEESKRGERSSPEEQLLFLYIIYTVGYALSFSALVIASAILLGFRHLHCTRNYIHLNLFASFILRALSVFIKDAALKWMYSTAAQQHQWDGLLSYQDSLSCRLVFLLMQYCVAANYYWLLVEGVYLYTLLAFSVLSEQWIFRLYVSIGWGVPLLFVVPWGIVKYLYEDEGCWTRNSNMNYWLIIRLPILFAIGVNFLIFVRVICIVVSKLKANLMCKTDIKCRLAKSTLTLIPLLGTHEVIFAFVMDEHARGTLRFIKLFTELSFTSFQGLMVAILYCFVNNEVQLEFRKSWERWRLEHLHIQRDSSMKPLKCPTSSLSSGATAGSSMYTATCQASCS
Sequence of Sodium channel protein type 5 subunit alpha (Q14524 whole entry): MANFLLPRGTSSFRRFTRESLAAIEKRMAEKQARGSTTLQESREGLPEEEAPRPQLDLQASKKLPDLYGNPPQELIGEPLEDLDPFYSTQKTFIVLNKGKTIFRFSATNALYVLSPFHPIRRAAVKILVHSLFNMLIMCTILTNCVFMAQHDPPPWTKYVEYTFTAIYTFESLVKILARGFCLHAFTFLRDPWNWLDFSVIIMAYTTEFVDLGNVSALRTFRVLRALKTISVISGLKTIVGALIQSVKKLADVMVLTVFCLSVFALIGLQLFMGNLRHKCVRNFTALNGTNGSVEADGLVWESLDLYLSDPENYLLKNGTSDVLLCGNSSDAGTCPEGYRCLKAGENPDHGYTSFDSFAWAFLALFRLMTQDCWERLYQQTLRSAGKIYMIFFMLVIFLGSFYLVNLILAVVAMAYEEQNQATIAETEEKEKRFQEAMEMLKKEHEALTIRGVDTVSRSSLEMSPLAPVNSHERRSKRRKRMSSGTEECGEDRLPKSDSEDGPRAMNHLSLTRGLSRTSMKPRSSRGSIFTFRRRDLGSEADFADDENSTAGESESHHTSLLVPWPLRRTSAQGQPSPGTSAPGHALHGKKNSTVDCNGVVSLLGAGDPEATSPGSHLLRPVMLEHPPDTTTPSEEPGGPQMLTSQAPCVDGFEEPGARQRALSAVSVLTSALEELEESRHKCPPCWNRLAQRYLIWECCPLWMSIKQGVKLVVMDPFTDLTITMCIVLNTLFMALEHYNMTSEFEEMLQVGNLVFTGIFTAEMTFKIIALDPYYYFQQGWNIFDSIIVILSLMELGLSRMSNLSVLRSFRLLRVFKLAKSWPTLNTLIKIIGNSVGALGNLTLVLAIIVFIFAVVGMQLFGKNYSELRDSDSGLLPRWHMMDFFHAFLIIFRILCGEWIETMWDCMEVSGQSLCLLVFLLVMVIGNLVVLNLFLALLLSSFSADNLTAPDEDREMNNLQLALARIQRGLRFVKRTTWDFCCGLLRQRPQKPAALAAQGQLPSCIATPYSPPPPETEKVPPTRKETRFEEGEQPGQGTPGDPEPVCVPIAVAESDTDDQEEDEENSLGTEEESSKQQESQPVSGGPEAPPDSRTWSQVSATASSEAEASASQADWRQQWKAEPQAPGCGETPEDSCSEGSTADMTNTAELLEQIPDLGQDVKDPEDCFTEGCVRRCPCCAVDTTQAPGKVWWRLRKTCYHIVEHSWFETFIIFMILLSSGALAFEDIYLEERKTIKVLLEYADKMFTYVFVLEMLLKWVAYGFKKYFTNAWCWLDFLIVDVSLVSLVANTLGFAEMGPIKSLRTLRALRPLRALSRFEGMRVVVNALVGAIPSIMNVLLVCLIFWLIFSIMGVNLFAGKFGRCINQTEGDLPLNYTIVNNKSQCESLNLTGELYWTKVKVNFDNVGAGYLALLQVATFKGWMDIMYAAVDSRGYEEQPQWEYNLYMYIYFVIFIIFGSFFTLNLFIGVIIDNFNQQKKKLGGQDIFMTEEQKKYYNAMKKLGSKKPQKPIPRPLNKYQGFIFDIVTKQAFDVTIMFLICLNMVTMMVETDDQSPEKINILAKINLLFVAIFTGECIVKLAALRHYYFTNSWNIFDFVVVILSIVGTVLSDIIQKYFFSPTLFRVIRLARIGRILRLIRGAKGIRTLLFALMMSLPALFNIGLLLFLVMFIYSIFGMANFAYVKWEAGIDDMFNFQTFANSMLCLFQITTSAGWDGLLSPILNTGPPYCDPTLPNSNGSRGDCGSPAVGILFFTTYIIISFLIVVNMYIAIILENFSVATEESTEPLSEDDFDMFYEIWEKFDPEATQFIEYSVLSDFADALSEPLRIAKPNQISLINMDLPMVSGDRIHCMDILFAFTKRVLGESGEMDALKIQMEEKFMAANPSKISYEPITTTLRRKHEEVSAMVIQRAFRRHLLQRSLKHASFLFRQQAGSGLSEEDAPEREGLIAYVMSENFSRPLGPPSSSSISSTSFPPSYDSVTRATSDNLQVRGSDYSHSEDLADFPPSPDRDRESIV
Sequence of Sodium channel protein type 2 subunit alpha (Homo sapiens) (Q99250 whole entry, looked up): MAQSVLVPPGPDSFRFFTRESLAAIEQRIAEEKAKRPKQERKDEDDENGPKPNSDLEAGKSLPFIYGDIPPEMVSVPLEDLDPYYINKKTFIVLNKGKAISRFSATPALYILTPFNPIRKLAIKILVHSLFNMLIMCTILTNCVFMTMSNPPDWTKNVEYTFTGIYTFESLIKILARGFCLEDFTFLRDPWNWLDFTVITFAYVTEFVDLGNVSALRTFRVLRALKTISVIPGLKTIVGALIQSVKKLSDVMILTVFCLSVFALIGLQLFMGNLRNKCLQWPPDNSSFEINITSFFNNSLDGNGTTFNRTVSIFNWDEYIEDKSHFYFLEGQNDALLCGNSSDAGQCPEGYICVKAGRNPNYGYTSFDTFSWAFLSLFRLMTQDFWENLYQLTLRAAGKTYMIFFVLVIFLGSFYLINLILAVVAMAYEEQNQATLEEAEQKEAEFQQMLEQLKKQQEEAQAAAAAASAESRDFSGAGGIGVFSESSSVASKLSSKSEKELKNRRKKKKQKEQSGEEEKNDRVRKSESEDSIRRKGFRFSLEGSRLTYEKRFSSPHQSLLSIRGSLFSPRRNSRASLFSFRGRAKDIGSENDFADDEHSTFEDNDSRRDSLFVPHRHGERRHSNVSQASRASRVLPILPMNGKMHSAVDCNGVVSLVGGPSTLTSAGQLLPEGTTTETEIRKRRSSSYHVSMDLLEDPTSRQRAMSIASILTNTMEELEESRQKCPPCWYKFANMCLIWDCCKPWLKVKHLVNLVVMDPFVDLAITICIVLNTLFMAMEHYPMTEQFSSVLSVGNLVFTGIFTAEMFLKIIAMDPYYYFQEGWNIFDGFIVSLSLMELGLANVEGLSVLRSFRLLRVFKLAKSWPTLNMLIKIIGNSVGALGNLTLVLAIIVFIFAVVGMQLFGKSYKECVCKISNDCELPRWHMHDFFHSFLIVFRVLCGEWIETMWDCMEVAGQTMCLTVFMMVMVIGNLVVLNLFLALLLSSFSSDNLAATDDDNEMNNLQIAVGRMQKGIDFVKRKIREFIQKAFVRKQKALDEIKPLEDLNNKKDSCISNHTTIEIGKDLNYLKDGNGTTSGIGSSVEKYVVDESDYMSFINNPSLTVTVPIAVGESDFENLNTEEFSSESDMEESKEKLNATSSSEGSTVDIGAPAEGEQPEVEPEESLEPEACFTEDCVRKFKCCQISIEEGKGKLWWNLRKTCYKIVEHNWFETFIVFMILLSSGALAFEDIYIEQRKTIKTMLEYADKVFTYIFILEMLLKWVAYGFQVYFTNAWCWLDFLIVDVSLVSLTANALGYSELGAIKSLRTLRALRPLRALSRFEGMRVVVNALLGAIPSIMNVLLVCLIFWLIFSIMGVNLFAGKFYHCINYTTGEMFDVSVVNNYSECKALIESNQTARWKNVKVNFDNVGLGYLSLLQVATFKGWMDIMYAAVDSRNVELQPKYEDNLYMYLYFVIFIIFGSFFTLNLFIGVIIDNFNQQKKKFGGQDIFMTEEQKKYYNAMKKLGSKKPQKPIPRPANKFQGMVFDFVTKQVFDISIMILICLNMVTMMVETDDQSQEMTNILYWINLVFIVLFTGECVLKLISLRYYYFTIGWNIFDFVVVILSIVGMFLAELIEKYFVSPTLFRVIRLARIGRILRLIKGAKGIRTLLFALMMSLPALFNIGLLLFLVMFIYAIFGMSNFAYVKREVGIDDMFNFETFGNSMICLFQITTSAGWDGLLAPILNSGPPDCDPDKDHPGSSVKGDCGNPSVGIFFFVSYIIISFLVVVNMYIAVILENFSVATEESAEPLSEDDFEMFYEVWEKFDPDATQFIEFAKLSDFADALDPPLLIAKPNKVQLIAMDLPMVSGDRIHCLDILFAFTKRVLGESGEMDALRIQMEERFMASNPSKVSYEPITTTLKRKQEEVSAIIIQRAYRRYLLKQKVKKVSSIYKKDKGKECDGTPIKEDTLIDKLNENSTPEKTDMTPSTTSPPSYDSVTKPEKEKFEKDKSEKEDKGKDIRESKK

For the molecule `CC[C@H](C)[C@H](NC(=O)[C@H](Cc1ccccc1)NC(=O)[C@H](CCC(=O)O)NC(=O)[C@H](CCCCN)NC(=O)[C@H](C)NC(=O)[C@H](C)NC(=O)[C@H](CCC(N)=O)NC(=O)CNC(=O)[C@H](CCC(=O)O)NC(=O)[C@H](CC(C)C)NC(=O)[C@H](Cc1ccc(O)cc1)NC(=O)[C@H](CO)NC(=O)[C@H](CO)NC(=O)[C@@H](NC(=O)[C@H](CC(=O)O)NC(=O)[C@H](CO)NC(=O)[C@@H](NC(=O)[C@H](Cc1ccccc1)NC(=O)[C@@H](NC(=O)CNC(=O)[C@@H](N)CCC(=O)O)[C@@H](C)O)[C@@H](C)O)C(C)C)C(=O)N[C@@H](C)C(=O)N[C@@H](Cc1c[nH]c2ccccc12)C(=O)N[C@@H](CC(C)C)C(=O)N[C@H](C(=O)N[C@@H](CCCCN)C(=O)NCC(=O)N[C@@H](CCCNC(=N)N)C(N)=O)C(C)C`, the outcome in the series on Mus musculus [1] and in the series on Mus musculus [2] was inactive.
Turning to `CO[C@H]1/C=C/O[C@@]2(C)Oc3c(C)c(O)c4c(O)c(c(/C=N/N5CCN(C)CC5)c(O)c4c3C2=O)NC(=O)/C(C)=C\C=C\[C@H](C)[C@H](O)[C@@H](C)[C@@H](O)[C@@H](C)[C@H](OC(C)=O)[C@@H]1C` [RIFAMPIN], the Tmax in series [3] amounted to 1.5 h. Besides, the highest level in series [4] (Cmax) was 13 µM.
Turning to `Cc1cc(-n2nc3c(c2-n2ccn(-c4ccc5c(cnn5C)c4F)c2=O)[C@H](C)N(C(=O)c2cc4cc([C@H]5CCOC(C)(C)C5)ccc4n2[C@@]2(c4noc(=O)[nH]4)C[C@@H]2C)CC3)cc(C)c1F` [ORFORGLIPRON], the maximum response (Emax) in series [5] was 100%; in [7], 91%. The EC50 in [6] is 300 nM.
Turning to `CC1=Nc2ccc(Cl)cc2S(=O)(=O)N1`, the inhibition result in [8] is “Active”.
On to `CC(C)(C)OC(=O)n1c2c(c3ccccc31)C[C@H]1C(=O)NC[C@@H]2N1C(=O)CC1CCC(F)(F)CC1`, for which the EC50 entry in series [9] is “Not Active”; in [12], 2670 nM; in series [15] it was 5 nM. Further, the “fold change (FC)” value in [10] was “inactive”. Also, the Ratio EC50 in series [11] was 3800. Also, in series [13], the result was Active. Besides, the Emax result in series [14] was “inactive”. Besides, the Stability result in [16] is reported as “Stable”. Also, in series [17], the result was Active. The inhibition entry in series [18] is “inactive”. The maximal effect (Emax) in series [7] came out at 99%.

As usually defined, the Tmax is the time at which the peak concentration occurs. In general, Cmax refers to the peak of the concentration-time curve. A word on the Emax: it is the greatest response seen or fitted, relative to the assay's reference. The term EC50 denotes the midpoint of the concentration-response curve.

These data come from ChEMBL document CHEMBL4354813, “Design, Synthesis, and Pharmacological Evaluation of Potent Positive Allosteric Modulators of the Glucagon-like Peptide-1 Receptor (GLP-1R)” (J Med Chem, 2020).
